Experimental data taken from ChEMBL document CHEMBL5329156, “Discovery and development of novel substituted monohydrazides as potent antifungal agents” (RSC Med Chem, 2023).
≈ marks a conversion by molar mass, not a printed value. Calls of active or inactive are those of the source. The rule behind the calls is not given here.

Columns and labels:
Candida albicans [1] = test: Antifungal activity against Candida albicans ATCC 10231 assessed as fungal growth inhibition by double dilution method; type: functional
Summary of the method: (§1)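 Broth microdilution after CLSI M27-A3/M38-A2 with minor changes. Single colony grown overnight in YPD at 35 °C, 200 rpm. Compound final range 0.06-31.3 µg/mL; incubated 48 h at 35 °C.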

Candida albicans [2] = test: Antifungal activity against Candida albicans ATCC 64124 assessed as fungal growth inhibition by double dilution method; type: functional
Summary of the method: (§2)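 Broth microdilution after CLSI M27-A3/M38-A2 with minor modifications. A single colony was grown overnight in YPD at 35 °C with shaking at 200 rpm. Cells were mixed 1:1 with compound (final 0.06-31.3 µg/mL, from DMSO stocks) and incubated 48 h at 35 °C.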

Candida albicans [3] = test: Antifungal activity against itraconazole/fluconazole susceptible Candida albicans ATCC MYA-2876 assessed as fungal growth inhibition by double dilution method; type: functional; summary of the method: as §2
Candida albicans [4] = test: Antifungal activity against itraconazole/fluconazole resistant Candida albicans ATCC 90819 assessed as fungal growth inhibition by double dilution method; type: functional; summary of the method: as §2
Candida albicans [5] = test: Antifungal activity against itraconazole/fluconazole susceptible Candida albicans ATCC MYA-2310 assessed as fungal growth inhibition by double dilution method; type: functional; summary of the method: as §2
Candida albicans [6] = test: Antifungal activity against itraconazole/fluconazole resistant Candida albicans ATCC MYA-1237 assessed as fungal growth inhibition by double dilution method; type: functional; summary of the method: as §2
Candida albicans [7] = test: Antifungal activity against itraconazole/fluconazole resistant Candida albicans ATCC MYA-1003 assessed as fungal growth inhibition by double dilution method; type: functional; summary of the method: as §2
Nakaseomyces glabratus [8] = test: Antifungal activity against Candida glabrata ATCC 2001 assessed as fungal growth inhibition by double dilution method; type: functional; summary of the method: as §1
Pichia kudriavzevii [9] = test: Antifungal activity against Pichia kudriavzevii ATCC 6258 assessed as fungal growth inhibition by double dilution method; type: functional; summary of the method: as §1
Nakaseomyces glabratus [10] = test: Antifungal activity against Candida glabrata ATCC 22019 assessed as fungal growth inhibition by double dilution method; type: functional; summary of the method: as §1
[Candida] auris [11] = Antifungal activity against Candida auris AR Bank # 0384 assessed as fungal growth inhibition by double dilution method; type: functional; conditions: Candidozyma auris; summary of the method: as §1
[Candida] auris [12] = Antifungal activity against Candida auris AR Bank # 0390 assessed as fungal growth inhibition by double dilution method; type: functional; conditions: Candidozyma auris; summary of the method: as §1
Cryptococcus neoformans = test: Antifungal activity against Cryptococcus neoformans ATCC MYA-895 assessed as fungal growth inhibition by double dilution method; type: functional; summary of the method: as §1
Aspergillus terreus = test: Antifungal activity against Aspergillus terreus ATCC MYA-3633 assessed as fungal growth inhibition by double dilution method; type: functional
Aspergillus fumigatus [13] = test: Antifungal activity against Aspergillus fumigatus NRRL 163 assessed as fungal growth inhibition by double dilution method; type: functional
Aspergillus flavus = test: Antifungal activity against Aspergillus flavus ATCC MYA-3631 assessed as fungal growth inhibition by double dilution method; type: functional
Aspergillus nidulans = test: Antifungal activity against Aspergillus nidulans ATCC 38163 assessed as fungal growth inhibition by double dilution method; type: functional
Aspergillus fumigatus [14] = test: Antifungal activity against Aspergillus fumigatus NRRL 5109 assessed as fungal growth inhibition by double dilution method; type: functional
Aspergillus fumigatus [15] = test: Antifungal activity against Aspergillus fumigatus NRRL 6113 assessed as fungal growth inhibition by double dilution method; type: functional
[Candida] auris [16] = Antifungal activity against Candida auris AR Bank # 381 assessed as fungal growth inhibition by double dilution method; type: functional; conditions: Candidozyma auris; summary of the method: as §1
[Candida] auris [17] = Antifungal activity against Candida auris AR Bank # 382 assessed as fungal growth inhibition by double dilution method; type: functional; conditions: Candidozyma auris; summary of the method: as §1
[Candida] auris [18] = Antifungal activity against Candida auris AR Bank # 383 assessed as fungal growth inhibition by double dilution method; type: functional; conditions: Candidozyma auris; summary of the method: as §1
[Candida] auris [19] = Antifungal activity against Candida auris AR Bank # 384 assessed as fungal growth inhibition by double dilution method; type: functional; conditions: Candidozyma auris; summary of the method: as §1
[Candida] auris [20] = Antifungal activity against Candida auris AR Bank # 385 assessed as fungal growth inhibition by double dilution method; type: functional; conditions: Candidozyma auris; summary of the method: as §1
[Candida] auris [21] = Antifungal activity against Candida auris AR Bank # 386 assessed as fungal growth inhibition by double dilution method; type: functional; conditions: Candidozyma auris; summary of the method: as §1
[Candida] auris [22] = Antifungal activity against Candida auris AR Bank # 387 assessed as fungal growth inhibition by double dilution method; type: functional; conditions: Candidozyma auris; summary of the method: as §1
[Candida] auris [23] = Antifungal activity against Candida auris AR Bank # 388 assessed as fungal growth inhibition by double dilution method; type: functional; conditions: Candidozyma auris; summary of the method: as §1
[Candida] auris [24] = Antifungal activity against Candida auris AR Bank # 389 assessed as fungal growth inhibition by double dilution method; type: functional; conditions: Candidozyma auris; summary of the method: as §1
[Candida] auris [25] = Antifungal activity against Candida auris AR Bank # 390 assessed as fungal growth inhibition by double dilution method; type: functional; conditions: Candidozyma auris; summary of the method: as §1
Candida duobushaemulonii [26] = test: Antifungal activity against Candida duobushaemulonii AR Bank # 391 assessed as fungal growth inhibition by double dilution method; type: functional; conditions: Candidozyma duobushaemuli; summary of the method: as §1
Candida duobushaemulonii [27] = test: Antifungal activity against Candida duobushaemulonii AR Bank # 392 assessed as fungal growth inhibition by double dilution method; type: functional; conditions: Candidozyma duobushaemuli; summary of the method: as §1
[Candida] haemuloni [28] = Antifungal activity against Candida haemulonii AR Bank # 393 assessed as fungal growth inhibition by double dilution method; type: functional; conditions: Candidozyma haemuli; summary of the method: as §1
Candida duobushaemulonii [29] = test: Antifungal activity against Candida duobushaemulonii AR Bank # 394 assessed as fungal growth inhibition by double dilution method; type: functional; conditions: Candidozyma duobushaemuli; summary of the method: as §1
[Candida] haemuloni [30] = Antifungal activity against Candida haemulonii AR Bank # 395 assessed as fungal growth inhibition by double dilution method; type: functional; conditions: Candidozyma haemuli; summary of the method: as §1
Kodamaea ohmeri = test: Antifungal activity against Kodamaea ohmeri AR Bank # 396 assessed as fungal growth inhibition by double dilution method; type: functional; summary of the method: as §1
Pichia kudriavzevii [31] = test: Antifungal activity against Pichia kudriavzevii AR Bank # 397 assessed as fungal growth inhibition by double dilution method; type: functional; summary of the method: as §1
Clavispora lusitaniae = test: Antifungal activity against Clavispora lusitaniae AR Bank # 398 assessed as fungal growth inhibition by double dilution method; type: functional; summary of the method: as §1
Saccharomyces cerevisiae [32] = test: Antifungal activity against Saccharomyces cerevisiae AR Bank # 399 assessed as fungal growth inhibition by double dilution method; type: functional; summary of the method: as §1
Saccharomyces cerevisiae [33] = test: Antifungal activity against Saccharomyces cerevisiae AR Bank # 400 assessed as fungal growth inhibition by double dilution method; type: functional; summary of the method: as §1
J774.A1 = test: Cytotoxicity against J774A.1 cells assessed as reduction in cell viability at 31.3 microg/ml; type: toxicity, cell-based; conditions: mouse, dose 31.3 µg/ml
Summary of the method: (§3)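 Cells in DMEM with 10% FBS and 1% Pen/Strep, seeded at 10,000 cells/well and held overnight at 37 °C, 5% CO2. Compounds added at final 31.3-0.12 µg/mL (0.05% DMSO vehicle) for 24 h. Resazurin then added for 6 h; fluorescence read at ex 560/em 590. Triton X-100 1% as positive control; values normalized to vehicle. Run in quadruplicate.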

HEK293 = test: Cytotoxicity against human HEK-293 cells assessed as reduction in cell viability at 31.3 microg/ml; type: toxicity, cell-based; conditions: dose 31.3 µg/ml; summary of the method: as §3
Candida albicans [34] = test: Antibiofilm activity against Candida albicans ATCC 10231 assessed as reduction in biofilm production at 1.96 to 3.9 microg/ml by biofilm formation assay; type: functional, organism-based; conditions: dose 1.96-3.9 µg/ml

O=C(NNc1ccc(F)cc1)c1ccccn1
MIC (Candida albicans [1]): 0.12 µg/mL (≈ 0.519 µM) | MIC (Candida albicans [2]): 0.98 µg/mL (≈ 4.24 µM) | MIC (Candida albicans [3]): 3.9 µg/mL (≈ 16.9 µM) | MIC (Candida albicans [4]): 0.98 µg/mL (≈ 4.24 µM) | MIC (Candida albicans [5]): 1.95 µg/mL (≈ 8.43 µM) | MIC (Candida albicans [6]): 1.95 µg/mL (≈ 8.43 µM) | MIC (Candida albicans [7]): 0.49 µg/mL (≈ 2.12 µM) | MIC (Nakaseomyces glabratus [8]): 1.95 µg/mL (≈ 8.43 µM) | MIC (Pichia kudriavzevii [9]): 0.12 µg/mL (≈ 0.519 µM) | MIC (Nakaseomyces glabratus [10]): 1.95 µg/mL (≈ 8.43 µM) | MIC ([Candida] auris [11]): 3.9 µg/mL (≈ 16.9 µM) | MIC ([Candida] auris [12]): 0.98 µg/mL (≈ 4.24 µM) | MIC (Cryptococcus neoformans): 0.24 µg/mL (≈ 1.04 µM) | MIC (Aspergillus terreus): 1.95 µg/mL (≈ 8.43 µM) | MIC (Aspergillus fumigatus [13]): 31.3 µg/mL (≈ 135 µM) | MIC (Aspergillus flavus): 31.3 µg/mL (≈ 135 µM) | MIC (Aspergillus nidulans): 0.49 µg/mL (≈ 2.12 µM) | MIC (Aspergillus fumigatus [14]): 7.8 µg/mL (≈ 33.7 µM) | MIC (Aspergillus fumigatus [15]): 15.6 µg/mL (≈ 67.5 µM) | MIC ([Candida] auris [16]): 0.98 µg/mL (≈ 4.24 µM) | MIC ([Candida] auris [17]): 1.95 µg/mL (≈ 8.43 µM) | MIC ([Candida] auris [18]): 1.95 µg/mL (≈ 8.43 µM) | MIC ([Candida] auris [19]): 3.9 µg/mL (≈ 16.9 µM) | MIC ([Candida] auris [20]): 0.98 µg/mL (≈ 4.24 µM) | MIC ([Candida] auris [21]): 0.49 µg/mL (≈ 2.12 µM) | MIC ([Candida] auris [22]): 0.98 µg/mL (≈ 4.24 µM) | MIC ([Candida] auris [23]): 0.98 µg/mL (≈ 4.24 µM) | MIC ([Candida] auris [24]): 0.49 µg/mL (≈ 2.12 µM) | MIC ([Candida] auris [25]): 0.98 µg/mL (≈ 4.24 µM) | MIC (Candida duobushaemulonii [26]): 0.49 µg/mL (≈ 2.12 µM) | MIC (Candida duobushaemulonii [27]): 0.49 µg/mL (≈ 2.12 µM) | MIC ([Candida] haemuloni [28]): 0.24 µg/mL (≈ 1.04 µM) | MIC (Candida duobushaemulonii [29]): 0.24 µg/mL (≈ 1.04 µM) | MIC ([Candida] haemuloni [30]): 0.12 µg/mL (≈ 0.519 µM) | MIC (Kodamaea ohmeri): 0.24 µg/mL (≈ 1.04 µM) | MIC (Pichia kudriavzevii [31]): 0.24 µg/mL (≈ 1.04 µM) | MIC (Clavispora lusitaniae): 1.95 µg/mL (≈ 8.43 µM) | MIC (Saccharomyces cerevisiae [32]): 3.9 µg/mL (≈ 16.9 µM) | MIC (Saccharomyces cerevisiae [33]): 1.95 µg/mL (≈ 8.43 µM) | Activity (J774.A1): Non-Toxic | Activity (HEK293): Non-Toxic | Activity (Candida albicans [34]): Active
